Converted amounts (≈) assume the structure as drawn. “And” between values parts separate entries of the source, which are not always exact repeats. Equal values may be shown once. Read-outs that look alike come from different tables or passages of the source. Marks after values point to notes of the source that are not given here.
How the values were obtained:
[1] = Solubility; type: physicochemical
[2] = cited from earlier work
[3] = Safety and tolerability; type: in vivo, human
Outline: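 Open-label, randomized, 4-period balanced crossover in healthy adults (18–65 years, ≥40 kg; women of non-childbearing potential only). Single 1500-mg (free base equivalent) dose of test compound (peptide deformylase inhibitor) as IV mesylate salt solution, 60-minute infusion, fasted; 3-day washout between periods. Safety from observed AEs and changes over time in hematology, clinical chemistry, urinalysis, vital signs and ECGs, summarized descriptively.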

[4] = type: in vivo, human; conditions: for AUC(0-inf): AUC0−∞; for Tmax: median (range)
Outline: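 Open-label, randomized 4-period crossover in healthy adults (18–65 y, ≥40 kg). Each received single 1500-mg free-base-equivalent doses: 60-min IV mesylate infusion, tablet fasted or after a 490-calorie moderate-fat meal, and oral mesylate solution fasted, with 3-day washouts. Plasma sampled predose to 72 h; LC-MS/MS (5–5000 ng/mL). Noncompartmental analysis; bioavailability from oral vs IV AUC0−∞; log-transformed mixed-effects model; CVw from residual MSE.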

[5] = Biopharmaceutics Classification System characteristics; type: physicochemical; conditions: high permeability and poor solubility; no official regulatory decision yet
[6] = Fed to fasted, free base tablet
[7] = human, plasma, oral, 1500 mg, mean (SD), 1500-mg free base tablet, fasted state
[8] = human, plasma, po, 1500 mg, mean (SD), 1500-mg oral MS solution, fasted state

## Cc1nc(NNC(=O)[C@H](CC2CCCC2)CN(O)C=O)c(F)c(N2CCN3CCOC[C@@H]3C2)n1 [GSK1322322]
[1]; fasted state-simulated intestinal fluid, pH 6.5, fassif
  solubility: ~0.5 mg/mL (≈ 1.04 mM)
[1]; pH 3.5
  solubility: 40 mg/mL (≈ 83.4 mM)
[2]; free base tablet 1000 mg
  Relative bioavailability fed vs fasted: 119%
[2]; single 1500-mg IV dose, first-time-in-human IV study
  Cmax: 25500 ng/mL
[2]; tablet formulation 1500 mg, previous phase I study
  Absolute bioavailability: 56%
[3]; IV 1500 mg, period 3
  Withdrawal because of a drug-related AE (bronchospasm): One volunteer was withdrawn
[3]; all treatments
  Vital signs, chemistry, or hematology data: No apparent trends or changes from baseline
[3]; all treatments, single 1500-mg doses
  Intensity of adverse events: mild-to-moderate
[3]; range across the four treatments
  Volunteers with an AE per treatment: 42–65%
[4]; Fasted to MS
  Relative bioavailability, ratio of geometric least square mean Cmax (90% CI): 0.57 (0.48, 0.69)
  Tmax estimated median difference (90% CI): 0.13 (0.00, 0.37) ^c h
[4]; Fasted to MS (free base tablet fasted vs oral MS solution)
  Relative bioavailability, ratio of geometric least square mean AUC0−∞ (90% CI): 0.62 (0.56, 0.69)
[4]; Fed to MS
  Relative bioavailability, ratio of geometric least square mean Cmax (90% CI): 0.57 (0.47, 0.68)
  Tmax estimated median difference (90% CI): 0.99 (0.63, 1.74) ^d h
[4]; Fed to MS (free base tablet fed vs oral MS solution)
  Relative bioavailability, ratio of geometric least square mean AUC0−∞ (90% CI): 0.84 (0.76, 0.94)
[4]; [6]
  Food effect, ratio of geometric least square mean AUC0−∞ (90% CI): 1.36 (1.22, 1.51)
  Food effect, ratio of geometric least square mean Cmax (90% CI): 0.99 (0.82, 1.18)
  Tmax estimated median difference (90% CI): 0.88 (0.50, 1.25) ^e h
[4]; free base tablet after a meal vs fasted state
  Relative bioavailability: 136%
[4]; free base tablet fasted vs IV, 1500 mg
  Absolute bioavailability, ratio of geometric least square mean AUC0−∞ (90% CI): 0.57 (0.51, 0.63)
[4]; free base tablet fasted vs oral mesylate salt solution fasted
  Relative bioavailability: 62%
[4]; free base tablet fed vs IV, 1500 mg
  Absolute bioavailability, ratio of geometric least square mean AUC0−∞ (90% CI): 0.77 (0.69, 0.86)
[4]; free base tablet fed vs oral mesylate salt solution fasted
  Relative bioavailability: 84%
[4]; free base tablet, fed vs fasted state, moderate-fat/calorie meal
  Increase in AUC0−∞ with food: 36%
[4]; human, plasma, iv, 1500 mg
  Vd: 69.2 L
  clearance: 367 mL/min
[4]; human, plasma, iv, 1500 mg, mean (SD), 1500-mg IV MS solution, 60-minute infusion
  AUC(0-inf): 75400 ng·h/mL
[4]; human, plasma, iv, 1500 mg, mean (SD), 1500-mg IV MS solution
  Cmax: 28600 ng/mL
[4]; human, plasma, iv, 1500 mg, 1500-mg IV MS solution
  Tmax: 1 h
[4]; human, plasma, iv, 1500 mg, t1/2, mean (SD), 1500-mg IV MS solution
  half-life: 10.3 h
[4]; [7]
  AUC(0-inf): 46100 ng·h/mL
  Cmax: 17100 ng/mL
[4]; human, plasma, oral, 1500 mg, mean (SD), 1500-mg free base tablet, fed state (moderate-fat/calorie meal)
  AUC(0-inf): 58900 ng·h/mL
[4]; human, plasma, oral, 1500 mg, mean (SD), 1500-mg free base tablet, fed state
  Cmax: 15500 ng/mL
[4]; human, plasma, oral, 1500 mg, 1500-mg free base tablet, fasted state
  Tmax: 0.5 h
[4]; human, plasma, oral, 1500 mg, 1500-mg free base tablet, fed state
  Tmax: 1.5 h
[4]; human, plasma, oral, 1500 mg, t1/2, mean (SD), 1500-mg free base tablet, fasted state
  half-life: 9.4 h
[4]; human, plasma, oral, 1500 mg, t1/2, mean (SD), 1500-mg free base tablet, fed state
  half-life: 8.7 h
[4]; human, plasma, other: IV or oral, 1500 mg, t1/2, range of means after single-dose IV or oral administration
  half-life: 8.7 to 10.3 h
[4]; [8]
  AUC(0-inf): 69700 ng·h/mL
  Cmax: 25800 ng/mL
[4]; human, plasma, po, 1500 mg, 1500-mg oral MS solution, fasted state
  Tmax: 0.5 h
[4]; human, plasma, po, 1500 mg, t1/2, mean (SD), 1500-mg oral MS solution, fasted state
  half-life: 9.6 h
[4]; mean (SD), 1500-mg IV MS solution
  Varea: 317.2 (131.5) L
[4]; mean (SD), 1500-mg free base tablet, fasted state
  CL/F: 42.6 (26.6) L/h
[4]; mean (SD), 1500-mg free base tablet, fed state
  CL/F: 28.4 (9.0) L/h
[4]; mean (SD), 1500-mg oral MS solution, fasted state
  CL/F: 23.8 (7.3) L/h
[4]; oral MS solution fasted vs IV, 1500 mg
  Absolute bioavailability, ratio of geometric least square mean AUC0−∞ (90% CI): 0.92 (0.82, 1.02)
[4]; pooled across regimens
  CVw (within coefficient of variation) of AUC0−∞: 22%
  CVw (within coefficient of variation) of Cmax: 39% and 38.7%
[5]
  Biopharmaceutics Classification System class: Class 2

Source: article PMC4467258 (Clinical Pharmacology in Drug Development, 2014)
